Values joined by “and” are separate entries in the source; they are usually repeats but may differ in a detail not shown here. Identical values can stand only once. Like-named read-outs stand apart in the source and are kept apart here. Marks after values point to notes of the source that are not given here.
Experiments:
[1] = test system: txnrd1; test: qRT-PCR expression of txnrd1 in HepG2; type: cell-based, human; settings: for Fold induction from untreated cells Txnrd1: HepG2, 8 h incubation at IC50 concentration, mean ± SEM; for down-regulation (inhibition) of txnrd1 expression: HepG2, 8 h
[2] = test system: topoisomerase II (Topo II); test: Topo II concentration in HepG2 cells, sandwich ELISA; type: cell-based, human; settings: HepG2, IC50 concentration, 8 hours
[3] = test system: caspase 3; test: qRT-PCR expression of caspase 3 in HepG2; type: cell-based, human; settings: HepG2, 8 h incubation at IC50 concentration, mean ± SEM
[4] = test system: p53; test: qRT-PCR expression of p53 in HepG2; type: cell-based, human; settings: HepG2, 8 h incubation at IC50 concentration, mean ± SEM
[5] = test system: HepG2, MCF7 and WI-38 cells; test: MTT anti-proliferative assay, cell lines summarised together in text; type: cell-based; settings: Homo sapiens
In short: (§1)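 HepG2 (passage 11), MCF7 (passage 13) and normal WI-38 fibroblasts were seeded at […]. Cells were exposed to test compound at 0.5, 1, 10, 20, 50 and 100 μM for 48 h, then incubated with MTT for 4 h. Formazan was dissolved in DMSO and read at 570 nm. Untreated and doxorubicin-treated cells were included. IC50 came from dose–response curves, mean ± SEM of two independent experiments.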

[6] = test system: HepG2 cells; test: MTT anti-proliferative assay, HepG2; type: cell-based, human; settings: HepG2, 48 h, read-out: IC50 HepG2
In short: as §1

[7] = test system: MCF7 cells; test: MTT anti-proliferative assay, MCF7; type: cell-based, human; settings: MCF7, 48 h, read-out: IC50 MCF7
In short: as §1

[8] = test system: p38 mitogen-activated protein kinase (MAPK); test: MAPK concentration in HepG2 cells, sandwich ELISA; type: cell-based, human; settings: HepG2, IC50 concentration, 8 hours
[9] = test system: cleaved caspase 3; test: Active cleaved caspase 3 activity in HepG2, colorimetric kit; type: cell-based, human; settings: HepG2, IC50 concentration, 12 h
[10] = test system: cdk1; test: qRT-PCR expression of cdk1 in HepG2; type: cell-based, human; settings: for inhibition in cdk1 expression: HepG2, 8 h
[11] = test system: WI-38 cells; test: MTT assay, normal fibroblasts WI-38; type: cell-based; settings: read-out: IC50 WI-38, WI-38 normal fibroblasts, 48 h, mean ± SEM
[12] = read-out: IC50 against cancer cell lines

Compound: COc1ccc(NCSc2nnc(-c3nn(CNc4ccc(OC)cc4)c(=O)c4ccccc34)o2)cc1 [Compound 7d, 2-(((4-Methoxyphenyl)amino)methyl)-4-(5-((((4-methoxyphenyl)amino)methyl)thio)-1,3,4-oxadiazol-2-yl)phthalazin-1(2H)-one]
- Fold induction from untreated cells Txnrd1 [1]: 1.02 ± 0.16 fold
- decrease in Topo II concentration [2]: 31%
- Fold induction from untreated cells Caspase 3 [3]: 2 fold and 1.96 ± 0.09 ^a fold
- Fold induction from untreated cells p53 [4]: 2 fold and 2.16 ± 0.12 ^a fold
- IC50 [5, 12]: 5.5 to 15 µM
- IC50 ([6]; Homo sapiens): 6.3 ± 0.7 µM
- IC50 ([7]; Homo sapiens): 5.5 ± 0.4 µM

Compound: O=c1[nH]nc(-c2nnc(SCc3ccccc3)o2)c2ccccc12 [Compound 2b, 4-(5-(Benzylthio)-1,3,4-oxadiazol-2-yl)phthalazin-1(2H)-one]
- IC50 ([6]; Homo sapiens): 58.9 ± 4 µM
- IC50 ([7]; Homo sapiens): 68.2 ± 4.4 µM

Compound: Cc1ccc(NCSc2nnc(-c3nn(CNc4ccc(C)cc4)c(=O)c4ccccc34)o2)cc1 [Compound 7a, 2-((p-Tolylamino)methyl)-4-(5-(((p-tolylamino)methyl)thio)-1,3,4-oxadiazol-2-yl)phthalazin-1(2H)-one]
- IC50 ([6]; Homo sapiens): 23.5 ± 2.8 µM
- IC50 ([7]; Homo sapiens): 26.2 ± 2.5 µM

Compound: O=c1[nH]nc(-c2nnc(S)o2)c2ccccc12 [Compound 1, 4-(5-mercapto-1,3,4-oxadiazol-2-yl)phthalazin-1(2H)-one]
- down-regulation (inhibition) of txnrd1 expression [1]: 33%
- Fold induction from untreated cells Txnrd1 [1]: 0.67 ± 0.03 fold
- decrease in Topo II concentration [2]: 84%
- reduction in MAPK concentration compared to untreated cells [8]: 84%
- Fold induction from untreated cells Caspase 3 [3]: 3.10 ± 0.21 ^a fold
- Fold induction from untreated cells p53 [4]: 3.83 ± 0.11 ^a fold
- IC50 ([6]; Homo sapiens): 4.5 ± 1.1 µM
- elevation in activity of active cleaved caspase 3 compared to untreated cells [9]: ~7 fold
- inhibition in cdk1 expression [10]: ~78%
- Fold induction from untreated cells Cdk1 ([10]; HepG2, 8 h incubation at IC50 concentration, mean ± SEM): 0.22 ± 0.03 ^a fold
- IC50 ([7]; Homo sapiens): 4.9 ± 0.8 µM

Compound: O=C(CSc1nnc(-c2n[nH]c(=O)c3ccccc23)o1)Nc1ccc(Cl)cc1 [Compound 4d, N-(4-Chlorophenyl)-2-((5-(4-oxo-3,4-dihydrophthalazin-1-yl)-1,3,4-oxadiazol-2-yl)thio)acetamide]
- IC50 ([6]; Homo sapiens): 53.9 ± 3.8 µM
- IC50 ([7]; Homo sapiens): 49.5 ± 3.9 µM

Compound: O=c1c2ccccc2c(-c2nnc(SCNc3ccc(Cl)cc3)o2)nn1CNc1ccc(Cl)cc1 [Compound 7b, 2-(((4-Chlorophenyl)amino)methyl)-4-(5-((((4-chlorophenyl)amino)methyl)thio)-1,3,4-oxadiazol-2-yl)phthalazin-1(2H)-one]
- IC50 ([6]; Homo sapiens): 33.3 ± 3.4 µM
- IC50 ([7]; Homo sapiens): 31.3 ± 2.8 µM

Compound: CC(=O)c1ccc(NC(=O)CSc2nnc(-c3n[nH]c(=O)c4ccccc34)o2)cc1 [Compound 4a, N-(4-Acetylphenyl)-2-((5-(4-oxo-3,4-dihydrophthalazin-1-yl)-1,3,4-oxadiazol-2-yl)thio)acetamide]
- IC50 ([6]; Homo sapiens): 72.6 ± 4.8 µM
- IC50 ([7]; Homo sapiens): 76.2 ± 4.7 µM

Compound: O=c1c2ccccc2c(-c2nnc(SCNc3ccc([N+](=O)[O-])cc3)o2)nn1CNc1ccc([N+](=O)[O-])cc1 [Compound 7e, 2-(((4-Nitrophenyl)amino)methyl)-4-(5-((((4-nitrophenyl)amino)methyl)thio)-1,3,4-oxadiazol-2-yl)phthalazin-1(2H)-one]
- Fold induction from untreated cells Txnrd1 [1]: 1.11 ± 0.10 fold
- Fold induction from untreated cells Caspase 3 [3]: 2 fold and 2.22 ± 0.14 ^a fold
- IC50 [11]: 21.6 ± 1.8 µM
- Fold induction from untreated cells p53 [4]: 2 fold and 2.02 ± 0.08 ^a fold
- IC50 [5, 12]: 5.5 to 15 µM
- IC50 ([6]; Homo sapiens): 7 ± 1.5 µM
- IC50 ([7]; Homo sapiens): 8.4 ± 0.9 µM

Compound: COc1cccc2c1C(=O)c1c(O)c3c(c(O)c1C2=O)C[C@@](O)(C(=O)CO)C[C@@H]3O[C@H]1C[C@H](N)[C@H](O)[C@H](C)O1 [DOX, Doxorubicin, reference compound]
- down-regulation (inhibition) of txnrd1 expression [1]: 56%
- decrease in Topo II concentration [2]: 87%
- reduction in MAPK concentration compared to untreated cells [8]: 85%
- IC50 ([5]; read-out: IC50 against all cells investigated): 4 to 7 µM
- IC50 ([6]; Homo sapiens): 4.5 ± 0.3 µM
- inhibition in cdk1 expression [10]: ~75%
- IC50 ([7]; Homo sapiens): 4.2 ± 0.2 µM

Compound: O=c1[nH]nc(-c2nnc(SCNC3CCCCC3)o2)c2ccccc12 [Compound 7g, 4-(5-(((Cyclohexylamino)methyl)thio)-1,3,4-oxadiazol-2-yl)phthalazin-1(2H)-one]
- IC50 ([6]; Homo sapiens): 42.9 ± 3.7 µM
- IC50 ([7]; Homo sapiens): 45.5 ± 3.8 µM

Compound: CCSc1nnc(-c2n[nH]c(=O)c3ccccc23)o1 [Compound 2a, 4-(5-(Ethylthio)-1,3,4-oxadiazol-2-yl)phthalazin-1(2H)-one]
- IC50 ([6]; Homo sapiens): 61.3 ± 4.2 µM
- IC50 ([7]; Homo sapiens): 55.8 ± 4 µM

Compound: O=C(CSc1nnc(-c2n[nH]c(=O)c3ccccc23)o1)c1cccc([N+](=O)[O-])c1 [Compound 2d, 4-(5-((2-(3-Nitrophenyl)-2-oxoethyl)thio)-1,3,4-oxadiazol-2-yl)phthalazin-1(2H)-one]
- IC50 ([6]; Homo sapiens): > 100 µM
- IC50 ([7]; Homo sapiens): > 100 µM

Compound: Cc1ccc(NC(=O)CSc2nnc(-c3n[nH]c(=O)c4ccccc34)o2)cc1 [Compound 4c, 2-((5-(4-Oxo-3,4-dihydrophthalazin-1-yl)-1,3,4-oxadiazol-2-yl)thio)-N-(p-tolyl)acetamide]
- IC50 ([6]; Homo sapiens): 28.1 ± 2.9 µM
- IC50 ([7]; Homo sapiens): 36.3 ± 3.2 µM

Compound: O=c1c2ccccc2c(-c2nnc(SCNc3cccnc3)o2)nn1CNc1cccnc1 [Compound 7f, 2-((Pyridin-3-ylamino)methyl)-4-(5-(((pyridin-3-ylamino)methyl)thio)-1,3,4-oxadiazol-2-yl)phthalazin-1(2H)-one]
- IC50 ([6]; Homo sapiens): 21.8 ± 2.3 µM
- IC50 ([7]; Homo sapiens): 20.8 ± 1.9 µM

Compound: O=C(CSc1nnc(-c2n[nH]c(=O)c3ccccc23)o1)c1ccccc1 [Compound 2c, 4-(5-((2-Oxo-2-phenylethyl)thio)-1,3,4-oxadiazol-2-yl)phthalazin-1(2H)-one]
- IC50 ([6]; Homo sapiens): 66.1 ± 4.5 µM
- IC50 ([7]; Homo sapiens): 57.3 ± 4.2 µM

Compound: NS(=O)(=O)c1ccc(NC(=O)CSc2nnc(-c3n[nH]c(=O)c4ccccc34)o2)cc1 [Compound 4b, 2-((5-(4-Oxo-3,4-dihydrophthalazin-1-yl)-1,3,4-oxadiazol-2-yl)thio)-N-(4-sulfamoylphenyl)acetamide]
- IC50 ([6]; Homo sapiens): 83.9 ± 5.2 µM
- IC50 ([7]; Homo sapiens): > 100 µM

Compound: S-(5-(4-Oxo-3,4-dihydrophthalazin-1-yl)-1,3,4-oxadiazol-2-yl)2-(2-isonicotinoylhydrazinyl)ethanethioate [Compound 3]
- IC50 [11]: 44.6 ± 4.2 µM
- IC50 ([6]; MTT, mean ± SEM): 38.4 ± 3.5 µM
- IC50 ([7]; MTT, mean ± SEM): 40 ± 3.6 µM

Compound: O=c1c2ccccc2c(-c2nnc(SCNc3ccccc3Cl)o2)nn1CNc1ccccc1Cl [Compound 7c, 2-(((2-Chlorophenyl)amino)methyl)-4-(5-((((2-chlorophenyl)amino)methyl)thio)-1,3,4-oxadiazol-2-yl)phthalazin-1(2H)-one]
- IC50 [11]: 23.2 ± 1.2 µM
- IC50 ([6]; Homo sapiens): 17.2 ± 1.9 µM
- IC50 ([7]; Homo sapiens): 15.4 ± 1.2 µM

— paper PMC9048702 (RSC Advances, 2020)
